Test results published in ChEMBL document CHEMBL1123184, “Thromboxane synthetase inhibitors and antihypertensive agents. 2. N-[(1H-imidazol-1-yl)alkyl]-1H-isoindole-1,3(2H)-diones and N-[(1H-1,2,4-triazol-1-yl)alkyl]-1H-isoindole-1,3(2H)-diones as unique antihypertensive agents” (J Med Chem, 1986).
Values belong to the compound of their own block, whether it stands above or below them. Calls of active or inactive are those of the source.

Assays:
[1] = target: T1, Thromboxane-A synthase (Rattus norvegicus) (UniProt P49430); experiment: Inhibition of thromboxane formation in platelets at a concentration of 10e-4 M; assay type: functional
T1 sequence (whole entry): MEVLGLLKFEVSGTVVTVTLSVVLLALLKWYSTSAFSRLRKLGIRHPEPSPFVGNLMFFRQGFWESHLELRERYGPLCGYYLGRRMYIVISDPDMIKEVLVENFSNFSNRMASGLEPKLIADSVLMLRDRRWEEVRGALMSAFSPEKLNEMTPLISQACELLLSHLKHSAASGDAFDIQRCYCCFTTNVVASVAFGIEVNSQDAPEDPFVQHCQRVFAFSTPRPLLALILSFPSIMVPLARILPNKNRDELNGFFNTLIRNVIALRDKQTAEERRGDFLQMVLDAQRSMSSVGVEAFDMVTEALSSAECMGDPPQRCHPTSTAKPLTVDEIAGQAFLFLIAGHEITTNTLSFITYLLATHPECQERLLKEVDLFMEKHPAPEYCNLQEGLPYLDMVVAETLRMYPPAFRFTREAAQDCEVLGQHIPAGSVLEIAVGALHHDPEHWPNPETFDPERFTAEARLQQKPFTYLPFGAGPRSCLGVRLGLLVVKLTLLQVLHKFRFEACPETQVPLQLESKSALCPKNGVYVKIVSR
Outline: (§1)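 SHR washed platelets (4.5–6.0 × 10^4/μL, Krebs phosphate pH 7.4) incubated 10 min at 37 °C with compound at 10^-4 M. Reaction stopped with citric acid on ice. TXB2 quantified by RIA, boiled-control blank subtracted, and percent inhibition of TXB2 formation calculated. Number of determinations given per value.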

Rattus norvegicus [2] = experiment: Compound was tested for the antihypertensive activity in rats, after peroral administration of 100 mg/kg for 2 days (no. of rats=2); I=Inactive; assay type: functional, organism-based; set-up: dose 100 mg/kg
Outline: (§2)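 Male 16-week-old Okamoto SHR (mean arterial pressure 170 ± 1.5 mmHg). Compound suspended in 2% preboiled starch (50 mg/mL) and given by gavage at 100 mg/kg, with 0.9% NaCl load 25 mL/kg. Second identical dose without saline 24 h later. Mean arterial pressure read 28 h after first dose. Active: one rat ≤116 mmHg or mean of two ≤122 mmHg.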

Thromboxane-A synthase [3] = target: T2, Thromboxane-A synthase (Rattus norvegicus, UniProt P49430); experiment: (§3) Compound was tested for the inhibition of thromboxane synthetase
T2 sequence (P49430 whole entry): T1 sequence (whole entry)
Outline: (§4)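 Washed platelets from urethan-anesthetized SHR aged 19–24 weeks, in oxygenated Krebs phosphate buffer pH 7.4 at (4.5–6.0) × 10^4 platelets/μL. Incubated 10 min at 37 °C with compound, stopped with citric acid on ice. TXB2 measured by RIA; boiled-sample blank subtracted. IC50 read from percent inhibition vs log concentration plot; duplicate measurements.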

Rattus norvegicus [4] = experiment: Compound was tested for the antihypertensive activity in rats, after peroral administration of 100 mg/kg for 2 days (no. of rats=2); A=Active; assay type: functional, organism-based; set-up: dose 100 mg/kg; outline: as §2
Rattus norvegicus [5] = experiment: Compound was tested for the antihypertensive activity in rats, after peroral administration of 100 mg/kg for 2 days (no. of rats=2); a=Active; assay type: functional, organism-based; set-up: dose 100 mg/kg; outline: as §2
Rattus norvegicus [6] = experiment: Compound was tested for the antihypertensive activity in rats, after peroral administration of 100 mg/kg for 2 days (no. of rats=4); I=Inactive; assay type: functional, organism-based; set-up: dose 100 mg/kg; outline: as §2
[7] = target: T1, Thromboxane-A synthase (Rattus norvegicus); experiment: Inhibition of thromboxane formation (thromboxane synthetase) in platelets at 10e-4 M; assay type: functional; outline: as §1
Rattus norvegicus [8] = experiment: Compound was tested for the antihypertensive activity in rats, after peroral administration of 100 mg/kg; I=Inactive; assay type: functional, organism-based; set-up: dose 100 mg/kg; outline: as §2
Thromboxane-A synthase [9] = target: T2, Thromboxane-A synthase; experiment: as §3; assay type: functional; outline: as §4
Rattus norvegicus [10] = experiment: Compound was tested for the antihypertensive activity in rats, after peroral administration of 100 mg/kg for 2 days (no. of rats=3); I=Inactive; assay type: functional, organism-based; set-up: dose 100 mg/kg; outline: as §2
Rattus norvegicus [11] = experiment: Compound was tested for the antihypertensive activity in rats, after peroral administration of 100 mg/kg; A=Active; assay type: functional, organism-based; set-up: dose 100 mg/kg; outline: as §2
Rattus norvegicus [12] = experiment: Compound was tested for the antihypertensive activity in rats, after peroral administration of 100 mg/kg for 2 days (no. of rats=3); A=Active; assay type: functional, organism-based; set-up: dose 100 mg/kg; outline: as §2

Compound: CCc1nccn1CCCN1C(=O)c2ccccc2C1=O
inhibition [1]: 0%
Activity (Rattus norvegicus [2]): inactive

Compound: O=C1c2ccccc2C(=O)N1CCCn1ccnc1
IC50 (Thromboxane-A synthase [3]): 5000 nM
inhibition [1]: 94%
Activity (Rattus norvegicus [4]): Active

Compound: O=C1c2ccccc2C(=O)N1CCn1cncn1
inhibition [1]: 0%
Activity (Rattus norvegicus [5]): Active

Compound: O=C1c2ccccc2C(=O)N1CCCCn1ccnc1
IC50 (Thromboxane-A synthase [3]): 2000 nM
inhibition [1]: 99%
Activity (Rattus norvegicus [4]): Active

Compound: O=C1c2ccccc2C(=O)N1CCCn1cncn1
inhibition [1]: 64%
Activity (Rattus norvegicus [4]): Active

Compound: O=C1c2ccc(Cl)c(Cl)c2C(=O)N1CCCn1cncn1
inhibition [7]: 73%
Activity (Rattus norvegicus [8]): inactive

Compound: O=C1c2cccc(Br)c2C(=O)N1CCCCCn1ccnc1
IC50 (Thromboxane-A synthase [9]): 600 nM
inhibition [7]: 87%
Activity (Rattus norvegicus [8]): inactive

Compound: Cc1cn(CCCCN2C(=O)c3ccccc3C2=O)cn1
Activity (Rattus norvegicus [10]): inactive
inhibition [1]: 86%

Compound: O=C1c2ccccc2C(=O)N1C/C=C/Cn1ccnc1
inhibition [1]: 85%
Activity (Rattus norvegicus [4]): Active

Compound: Cc1nccn1CCCCN1C(=O)c2ccccc2C1=O
inhibition [1]: 22%
Activity (Rattus norvegicus [6]): inactive

Compound: O=C1c2ccccc2C(=O)N1CCCCCCCCCCn1ccnc1
IC50 (Thromboxane-A synthase [9]): 100 nM
inhibition [7]: 92%
Activity (Rattus norvegicus [8]): inactive

Compound: CCc1nccn1CCCCN1C(=O)c2ccccc2C1=O
inhibition [1]: 65%
Activity (Rattus norvegicus [2]): inactive

Compound: CC(CCn1ccnc1)N1C(=O)c2ccccc2C1=O (stereo unspecified)
Activity (Rattus norvegicus [12]): Active
inhibition [1]: 94%

Compound: CC(CCn1ccnc1)N1C(=O)c2cccc(Br)c2C1=O (stereo unspecified)
inhibition [7]: 89%
Activity (Rattus norvegicus [8]): inactive

Compound: O=C1c2ccccc2C(=O)N1CCCCCCCCn1ccnc1
IC50 (Thromboxane-A synthase [9]): 200 nM
inhibition [7]: 100%
Activity (Rattus norvegicus [8]): inactive

Compound: O=C1c2ccccc2C(=O)N1CCCCCn1ccnc1
IC50 (Thromboxane-A synthase [3]): 6000 nM
inhibition [1]: 92%
Activity (Rattus norvegicus [4]): Active

Compound: Cc1cn(CCCN2C(=O)c3ccccc3C2=O)cn1
inhibition [1]: 68%
Activity (Rattus norvegicus [2]): inactive

Compound: O=C1c2ccccc2C(=O)N1CC#CCn1ccnc1
Activity (Rattus norvegicus [11]): Active
inhibition [7]: 100%

Compound: O=C1c2ccccc2C(=O)N1CCCCCCn1ccnc1
Activity (Rattus norvegicus [11]): Active
IC50 (Thromboxane-A synthase [9]): 1500 nM
inhibition [7]: 100%

Compound: O=C1c2ccccc2C(=O)N1CCCCCn1cncn1
inhibition [1]: 79%
Activity (Rattus norvegicus [4]): Active

The next lines start with results.

IC50 (Thromboxane-A synthase [3]): 2000 nM
inhibition [1]: 100%
Compound: Cc1cccc2c1C(=O)N(CCCCn1ccnc1)C2=O
Activity (Rattus norvegicus [4]): Active

inhibition [1]: 47%
Compound: CC(CCn1cncn1)N1C(=O)c2ccccc2C1=O (stereo unspecified)
Activity (Rattus norvegicus [6]): inactive

inhibition [7]: 92%
Compound: O=C1c2cccc(Cl)c2C(=O)N1CCCn1ccnc1
Activity (Rattus norvegicus [11]): Active

inhibition [1]: 36%
Compound: Cc1nccn1CCCN1C(=O)c2ccccc2C1=O
Activity (Rattus norvegicus [2]): inactive

inhibition [1]: 70%
Compound: O=C1c2ccccc2C(=O)N1CCCCn1cncn1

IC50 (Thromboxane-A synthase [3]): 4000 nM
inhibition [1]: 100%
Compound: Cc1cccc2c1C(=O)N(CCCn1ccnc1)C2=O
Activity (Rattus norvegicus [10]): inactive

IC50 (Thromboxane-A synthase [9]): 1000 nM
inhibition [7]: 100%
Compound: O=C1c2cccc(Br)c2C(=O)N1CCCCn1ccnc1
Activity (Rattus norvegicus [11]): Active

inhibition [7]: 100%
Compound: O=C1c2ccc(Cl)c(Cl)c2C(=O)N1CCCCn1ccnc1
Activity (Rattus norvegicus [8]): inactive

inhibition [7]: 100%
Compound: O=C1c2cccc(Cl)c2C(=O)N1CCCCn1ccnc1
Activity (Rattus norvegicus [11]): Active

inhibition [1]: 20%
Compound: O=C1c2ccccc2C(=O)N1CCn1ccnc1
Activity (Rattus norvegicus [4]): Active

inhibition [1]: 57%
Compound: O=C1c2ccccc2C(=O)N1CCCCn1ccnc1-c1ccccc1
Activity (Rattus norvegicus [10]): inactive

inhibition [7]: 76%
Compound: O=C1c2cccc(Br)c2C(=O)N1CCCn1cncn1
Activity (Rattus norvegicus [8]): inactive

IC50 (Thromboxane-A synthase [9]): 400 nM
inhibition [7]: 100%
Compound: O=C1c2ccc(Cl)c(Cl)c2C(=O)N1CCCn1ccnc1
Activity (Rattus norvegicus [8]): inactive
